Measured values collected from several papers.
Lines come from different studies, so protocols differ.
Cell line: MRC5
Observed: cell growth or viability

| SMILES | assay | setting | endpoint | value |
| --- | --- | --- | --- | --- |
| CC(C)(C)OC(=O)N1CCN(c2cc(-c3cnc4[nH]cc(C(=O)c5ccc(F)cc5)c4c3)ccn2)CC1 | MTT | 10 µM, 48 h | viability | 78.9% |
| Nc1cc(Br)c(Br)cc1N |  | 72 h | IC50 | 200 µM |
| CC(C)(C)OC(=O)N1CCN(c2ccc(-c3cnc4[nH]cc(C(=O)c5ccc(F)cc5)c4c3)cc2)CC1 | MTT | 10 µM, 48 h | viability | 78.7% |
| CC1=CC(=O)c2c(O)cccc2C1=O | SRB |  | IC50 | 5.15 µM |
| COc1c2c(cc3c1OCO3)[C@]13C=C[C@H](OC)C[C@@H]1[N@](C2)C[C@H]3OC(=O)c1ccc2ccccc2c1 | WST-1 |  | IC50 | > 10 µM |
| O=c1c2ccccc2[se]n1-c1ccccc1 | MTT | 72 h | IC50 | 94 µM |
| Nc1cc(Cl)c(Cl)cc1N |  | 72 h | IC50 | > 250 µM |
| C=CCc1cc(OC)c2c(c1)OCO2 | SRB |  | IC50 | 420 µM |
| CS(=O)(=O)N1CCN(c2ccc(-c3cnc4[nH]cc(C(=O)c5ccc(F)cc5)c4c3)cn2)CC1 | MTT | 10 µM, 48 h | viability | 79.1% |
| N.N.[Cl][Pt][Cl] | SRB |  | EC50 | 5.8 µM |
| COc1c2c(cc3c1OCO3)[C@]13C=C[C@H](OC)C[C@@H]1[N@](C2)C[C@H]3OC(=O)c1ccoc1 | WST-1 |  | IC50 | > 10 µM |
| CCOC(=O)CCn1cc(C(=O)c2ccc(F)cc2)c2cc(-c3ccc(N4CCN(C(=O)OC(C)(C)C)CC4)nc3)cnc21 | MTT | 10 µM, 48 h | viability | 92.1% |
| CC(C)=CCOc1c2occc2cc2ccc(=O)oc12 | MTT | 72 h | IC50 | > 100 µM |
